Assay results gathered from unrelated publications.
Lines come from different studies, so protocols differ.
HTR2A: 5-hydroxytryptamine receptor 2A (HTR2A, Homo sapiens, UniProt P28223)
SRD5A1: 3-oxo-5-alpha-steroid 4-dehydrogenase 1 (SRD5A1, Homo sapiens, UniProt P18405)

Compound | target | observed | action | technique | cells | tested at | inhibition [%]
CCN1/C(=C/C(C)=O)Sc2ccc(F)cc21 | Cannabinoid receptor 1 (CNR1, Homo sapiens, UniProt P21554) | ligand displacement |  | radioligand |  | 10 µM | 0
C#Cc1cc(-c2cc(Nc3nc(N[C@@H](C)c4ccc(F)cn4)ncc3Cl)n[nH]2)ccc1C=O | Cytoplasmic tyrosine-protein kinase BMX (BMX, Homo sapiens, UniProt P51813) | enzyme activity | inhibitor |  |  | 0.2 µM | 70.8
COc1cc2c3c(c1OC)-c1c(OC)ccc(NC(C)=O)c1CC3N(C)CC2 (stereo not shown) | HTR2A | ligand displacement |  | radioligand |  | 10 µM | 9
NC/C(=C\F)COc1cccc(Cn2c(=S)[nH]c(=O)c3[nH]cnc32)c1 | Hepatic sodium/bile acid cotransporter (SLC10A1, Homo sapiens, UniProt Q14973) | transporter uptake | inhibitor |  |  | 30 µM | < 50
COC(=O)C=Cc1ccc(OC(C)=O)c(OC(C)=O)c1 | SRD5A1 | enzyme activity in cells | inhibitor |  | HaCaT | 50 µM | 25.1
Cc1cc(O)c(-c2ccc([C@@H](C)CN(C)C)cc2)c2c1[nH]c(=O)c1sccc12 | Serine/threonine-protein kinase VRK2 (VRK2, Homo sapiens, UniProt Q86Y07) | enzyme activity | inhibitor |  |  | 0.1 µM | 3.23
COC(=O)C=Cc1ccc(OC)c(OC)c1 | SRD5A1 | enzyme activity in cells | inhibitor |  | HaCaT | 50 µM | 26.1
COc1cc2c3c(c1OC)-c1c(OC)ccc(-c4ccc(C#N)cc4)c1CC3N(C)CC2 (stereo not shown) | HTR2A | ligand displacement |  | radioligand |  | 10 µM | 34
COc1cc(C=CC(=O)O)ccc1OC(C)=O | SRD5A1 | enzyme activity in cells | inhibitor |  | HaCaT | 50 µM | 18.6
Cc1cc(F)cc2c(CCC(=O)N[C@@H]3C(=O)NC[C@H]3O)c(-c3ccc(F)cc3)[nH]c12 | Endothelin-1 receptor (EDNRA, Homo sapiens, UniProt P25101) | cell-free assay |  |  |  | 10 µM | -19
